Structures are written as SMILES. Active and inactive are the calls of the source. The rule behind the calls is not given here.

From ChEMBL document CHEMBL2396611, “Synthesis and mechanism of hypoglycemic activity of benzothiazole derivatives” (J Med Chem, 2013) come the findings set out here.

The target of data set [1] is 5'-AMP-activated protein kinase catalytic subunit alpha-2 (Rattus norvegicus) (UniProt Q09137). The experiment in a line: Activation of AMPK in rat L6 cells assessed as increase of [3H]dGlc uptake at 25 uM up to 24 hrs. It counts as cell-based. The method in brief:
(§1)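 Fully differentiated L6 myotubes preincubated 24 h in αMEM with 2% FCS and 23.0 mmol/L D-glucose, then 4 h serum-free with 0.5% BSA. Compound or DMSO vehicle given for the indicated times or concentrations. Uptake read after 5 min at room temperature in PBS pH 7.4 with 0.1 mmol/L dGlc and 1.3 μCi/mL [3H]dGlc, by scintillation of SDS lysates. Zero-time basal rate set as 100%; n=6.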

Data set [2] shares this target. In words: Activation of AMPK in rat L6 cells assessed as AS-160 phosphorylation at Thr642 at 250 mM after 40 mins by Western blot analysis relative to control. It counts as cell-based. The procedure, abridged:
(§2)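 Fully differentiated L6 myotubes, preincubated 3 h with or without 5 μM Compound C. Test agents: compound at 25 μM for 3 h, sorbitol 250 mM for 40 min, AICAR 4 mM for 30 min. Whole-cell lysates probed by Western blot for pSer79-ACC, ACC, pThr642-AS-160, AS-160 and α-tubulin; band densities summarized, n=3, vs respective controls.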

Data set [3] concerns Mus musculus. The experiment in a line: Antidiabetic activity in KKAy mouse assessed as reduction of blood glucose level at 30 to 75 mg/kg, sc bid for 4 days measured on day 3 relative to control. The note with it: dose mg/kg 30-75; route subcutaneous. Also on record: scale not given: the % may be the effect or the level left. It is filed as functional. The method in brief:
(§3)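 Hyperglycemic KKAy mice injected s.c. twice daily for 4 days with compound at 30 or 75 mg/kg suspended in sesame oil; controls received sesame oil (150 µl). Blood glucose measured at the indicated times, with day-zero levels taken as 100%. n=10 per group, mean ± SEM, compared with oil-treated group.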

For data set [4], the system named is L6. In words: Activation of AMPKalpha in rat L6 cells assessed as phosphorylation at Thr172 at 150 uM after 4 hrs by Western blot analysis. It counts as cell-based. The procedure, abridged: (§4)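 L6 myotubes treated 4 h with increasing compound concentrations (5 to 150 μM) or DMSO. Whole-cell lysates immunoblotted for pThr172-AMPKα, AMPKα and α-tubulin; phosphorylation expressed relative to DMSO-treated control.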

In data set [5] the target is 5'-AMP-activated protein kinase catalytic subunit alpha-2 (Rattus norvegicus) (UniProt Q09137). In words: Activation of AMPK in rat L6 cells assessed as AS-160 phosphorylation at Thr642 at 25 uM after 3 hrs by Western blot analysis relative to control. It counts as cell-based. The procedure, abridged:
as §2

The target of another data set is Cytochrome P450 2C9 (Homo sapiens, UniProt P11712). In words: Inhibition of CYP2C9 (unknown origin) by luminescent based assay. It counts as ADME.
Cytochrome P450 2C9, sequence (P11712 whole entry): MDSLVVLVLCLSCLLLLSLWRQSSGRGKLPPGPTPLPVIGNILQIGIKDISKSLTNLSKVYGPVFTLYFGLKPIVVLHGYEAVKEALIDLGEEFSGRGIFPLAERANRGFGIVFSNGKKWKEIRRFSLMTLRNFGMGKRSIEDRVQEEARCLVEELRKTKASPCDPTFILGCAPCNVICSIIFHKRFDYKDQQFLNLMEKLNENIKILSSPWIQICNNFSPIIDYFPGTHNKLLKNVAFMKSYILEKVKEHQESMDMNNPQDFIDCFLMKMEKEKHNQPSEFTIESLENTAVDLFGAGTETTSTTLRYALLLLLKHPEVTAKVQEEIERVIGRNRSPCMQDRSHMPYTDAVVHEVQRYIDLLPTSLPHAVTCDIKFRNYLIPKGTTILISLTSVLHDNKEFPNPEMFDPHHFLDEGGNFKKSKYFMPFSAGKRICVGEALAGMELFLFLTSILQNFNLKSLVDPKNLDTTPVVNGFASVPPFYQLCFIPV
Data set [6] deals with L6. In words: Activation of AMPKalpha in rat L6 cells assessed as phosphorylation at Thr172 at 10 uM after 4 hrs by Western blot analysis relative to control. It is filed as cell-based. The method in brief: as §4
For data set [7], the system named is L6. In words: Activation of AMPKalpha in rat L6 cells assessed as phosphorylation at Thr172 at 100 uM after 4 hrs by Western blot analysis relative to control. It counts as cell-based. The procedure, abridged: as §4
Data set [8] deals with L6. In words: Activation of AMPKalpha in rat L6 cells assessed as phosphorylation at Thr172 at 150 uM after 4 hrs by Western blot analysis relative to control. It is filed as cell-based. The procedure, abridged:
as §4

The target in another data set is T1, Cytochrome P450 1A2 (Homo sapiens, UniProt P05177).
T1 sequence (P05177 whole entry): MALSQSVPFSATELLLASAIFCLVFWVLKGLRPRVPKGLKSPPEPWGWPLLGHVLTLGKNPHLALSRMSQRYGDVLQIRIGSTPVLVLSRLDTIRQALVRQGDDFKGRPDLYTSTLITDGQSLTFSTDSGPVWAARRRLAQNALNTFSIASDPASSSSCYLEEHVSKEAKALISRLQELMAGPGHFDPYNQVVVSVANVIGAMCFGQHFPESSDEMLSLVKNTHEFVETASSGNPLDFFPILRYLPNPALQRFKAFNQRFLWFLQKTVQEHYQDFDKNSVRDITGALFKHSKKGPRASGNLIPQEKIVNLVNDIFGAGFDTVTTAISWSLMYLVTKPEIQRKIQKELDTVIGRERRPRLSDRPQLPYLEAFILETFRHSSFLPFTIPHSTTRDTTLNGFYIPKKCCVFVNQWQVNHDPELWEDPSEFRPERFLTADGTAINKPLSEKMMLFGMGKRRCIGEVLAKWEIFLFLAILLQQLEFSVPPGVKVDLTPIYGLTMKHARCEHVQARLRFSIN
The experiment in a line: Inhibition of CYP1A2 (unknown origin) by luminescent based assay. It counts as ADME.

Data set [9] addresses 5'-AMP-activated protein kinase catalytic subunit alpha-2 (Rattus norvegicus) (UniProt Q09137). The experiment in a line: Activation of AMPK in rat L6 cells assessed as increase of [3H]dGlc uptake after 5 hrs in presence of PI3K inhibitor wortmannin. It is filed as cell-based. The procedure, abridged: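 Myotubes treated with compound, insulin or vehicle in the absence or presence of 100 nM wortmannin or 100 nM Akt/PKB inhibitor, each added 30 min before compound or insulin. Compound C 5 μM was added 5 h before the uptake assay. Rate then measured by the standard 5-min [3H]dGlc uptake assay.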

In data set [10] the test system is Mus musculus. In words: Antidiabetic activity in overnight fast KKAy mouse assessed as total body glucose clearance at 30 to 75 mg/kg, sc bid for 2 days. It counts as functional. The note with it: dose mg/kg 30-75; route subcutaneous.
The subject of data set [11] is L6. In words: Activation of AMPKalpha in rat L6 cells assessed as phosphorylation at Thr172 at 15 uM after 4 hrs by Western blot analysis relative to control. It is filed as cell-based. The method in brief:
as §4

The test system of data set [12] is Mus musculus. In words: Antidiabetic activity in KKAy mouse assessed as reduction of blood glucose level at 30 to 75 mg/kg, sc bid for 4 days measured on day 2 relative to control. It is filed as functional. Also on record: scale not given: the % may be the effect or the level left. The note with it: dose mg/kg 30-75; route subcutaneous. The procedure, abridged:
as §3

Data set [13] deals with 5'-AMP-activated protein kinase catalytic subunit alpha-2 (Rattus norvegicus) (UniProt Q09137). In words: Increase in AMPK-mediated myc-tagged GLUT4 translocation in rat L6 cell plasma membrane at 25 uM after 5 hrs by colorimetric analysis. The method in brief:
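L6 lines stably carrying GLUT4myc or GLUT1myc, treated 5 h with test agent or DMSO; insulin given for 30 min. Live myotubes incubated with rabbit anti-c-Myc (1:200), washed, fixed in 3% formaldehyde, then HRP anti-rabbit IgG (1:2000). Developed with OPD and read at 492 nm to give relative surface transporter abundance.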

Data set [14] deals with L6. In words: Effect on total GLUT1 expression in rat L6 cell lysate at 25 uM after 30 mins to 5 hrs by Western blot analysis. It is filed as functional, cell-based. The procedure, abridged:
(§5)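 Fully differentiated L6 myotubes, preconditioned in αMEM with 23.0 mM D-glucose; insulin exposure 30 min, test exposure 5 h. Whole-cell lysates made in Tris-HCl pH 7.5 buffer with phosphatase and protease inhibitors, 40 min at 4 °C. Protein measured by Bradford, 5-60 µg per lane. Western blot probed with rabbit polyclonal anti-GLUT1 or anti-GLUT4.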

The subject of data set [15] is L6. The experiment in a line: Effect on total GLUT4 expression in rat L6 cell lysate at 25 uM after 30 mins to 5 hrs by Western blot analysis. It counts as functional, cell-based. The method in brief:
as §5

Data set [16] relates to Mus musculus. In words: Antidiabetic activity in po dosed KKAy mouse assessed as reduction of blood glucose level. It counts as functional, organism-based.
For data set [17], the system named is L6. The experiment in a line: Activation of AMPKalpha in rat L6 cells assessed as phosphorylation at Thr172 at 5 uM after 4 hrs by Western blot analysis relative to control. It counts as cell-based. The procedure, abridged:
as §4

Data set [18] concerns the target 5'-AMP-activated protein kinase catalytic subunit alpha-2 (Rattus norvegicus) (UniProt Q09137). The experiment in a line: Activation of AMPK in rat L6 cells assessed as ACC phosphorylation at Ser79 at 4 mM after 30 mins by Western blot analysis relative to control. It counts as cell-based. The procedure, abridged: as §2
For data set [19] the target is unchanged. In words: Activation of AMPK in rat L6 cells assessed as increase of [3H]dGlc uptake after 5 hrs. It is filed as cell-based. The procedure, abridged:
as §1

5'-AMP-activated protein kinase catalytic subunit alpha-2 (Rattus norvegicus), sequence (Q09137 whole entry): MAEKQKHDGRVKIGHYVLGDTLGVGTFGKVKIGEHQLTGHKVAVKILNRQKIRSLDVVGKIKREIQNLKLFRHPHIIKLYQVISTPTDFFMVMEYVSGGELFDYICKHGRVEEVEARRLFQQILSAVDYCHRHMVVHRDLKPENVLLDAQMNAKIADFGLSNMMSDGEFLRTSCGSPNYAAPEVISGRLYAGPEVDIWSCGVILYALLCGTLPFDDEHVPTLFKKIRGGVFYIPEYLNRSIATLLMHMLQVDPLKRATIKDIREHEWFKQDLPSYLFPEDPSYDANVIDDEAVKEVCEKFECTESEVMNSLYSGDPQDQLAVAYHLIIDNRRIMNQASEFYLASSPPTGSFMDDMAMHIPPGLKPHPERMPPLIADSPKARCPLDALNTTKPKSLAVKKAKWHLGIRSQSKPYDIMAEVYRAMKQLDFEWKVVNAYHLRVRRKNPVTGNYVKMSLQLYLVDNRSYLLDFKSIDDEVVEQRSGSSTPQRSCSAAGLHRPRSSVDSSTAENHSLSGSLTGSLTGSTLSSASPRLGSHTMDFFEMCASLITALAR

Consider `CCOc1ccc2nc(SCc3nc4ccccc4s3)sc2c1`, for which the result in data set [1], in data set [9] and in data set [13] was Active. The fold change (FC) turned out to be 1.55 in data set [2]; 7.6 in the data set on L6 [4]; 1.09 in data set [5]; 4.7 in the data set on L6 [6]; 5.2 with L6 [7]; 7.6 in the data set on L6 [8]. The values for the fold change (FC) (in the data set on L6 [11]; in the data set on L6 [17]; in data set [18]) were 5.5, 2 and 3.63, respectively. The Activity in the data set on Mus musculus [3] is 50%; with Mus musculus [10], 40%; with Mus musculus [12], 45%; in data set [19] it was “Dose-dependent effect”. Moreover, the “inhibition (INH)” value on Cytochrome P450 2C9 and at Cytochrome P450 1A2 was “Not Active” each time. In addition, the result in the data set on L6 [14], in the data set on L6 [15] and in the data set on Mus musculus [16] was inactive.
